# Results reported in ChEMBL document CHEMBL1806372, “Cytotoxic ring A-modified steroid analogues derived from Grundmann's ketone” (Eur J Med Chem, 2011).
# Assays:
# T47D [1] = experiment: Cytotoxicity against human T47D cells after 48 hrs by sulforhodamine B assay; assay type: functional; conditions: read-out: LC50 (the source's name)
# HCC 2998 = experiment: Growth inhibition of human HCC2998 cells after 48 hrs by sulforhodamine B assay; assay type: functional; conditions: HCC 2998, 48 h
# Procedure, shortened: (§1)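 From log concentration versus % growth curves, GI50 (50% decrease in net growth), TGI (total growth inhibition) and LC50 (net 50% loss of initial cells) are derived for each line.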
# NCI-H23 = experiment: Cytotoxicity against human NCI-H23 cells after 48 hrs by sulforhodamine B assay; assay type: functional; conditions: NCI-H23, 48 h, read-out: LC50 (the source's name)
# Procedure, shortened: (§2)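 NCI 60 human tumour cell line panel run to the NCI protocol. GI50, TGI and LC50 come from log concentration vs % growth inhibition curves for each cell line. Lines insensitive at the top concentration are reported with ">".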
# A498 = experiment: Growth inhibition of human A498 cells after 48 hrs by sulforhodamine B assay; assay type: functional; conditions: A498, 48 h; procedure, shortened: as §1
# CCRF-CEM = experiment: Growth inhibition of human CCRF-CEM cells after 48 hrs by sulforhodamine B assay; assay type: functional; procedure, shortened: as §1
# UACC-257 = experiment: Growth inhibition of human UACC257 cells after 48 hrs by sulforhodamine B assay; assay type: functional; conditions: UACC-257, 48 h
# Procedure, shortened: (§3)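 NCI 60-cell panel five-dose assay. GI50, TGI and LC50 are derived from log concentration versus % growth inhibition curves. Cell lines insensitive at the top concentration are given a ">" prefix.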
# NCI-H322M = experiment: Growth inhibition of human NCI-H322M cells after 48 hrs by sulforhodamine B assay; assay type: functional
# Procedure, shortened: (§4)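 GI50, TGI and LC50 were derived from log concentration versus % growth inhibition curves for each cell line. GI50 is the concentration giving a 50% decrease in net cell growth. Insensitive lines are reported as greater than the highest concentration.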
# HT-29 = experiment: Cytotoxicity against human HT-29 cells after 48 hrs by sulforhodamine B assay; assay type: functional; conditions: HT-29, 48 h, read-out: LC50 (the source's name); procedure, shortened: as §2
# ACHN = experiment: Growth inhibition of human ACHN cells after 48 hrs by sulforhodamine B assay; assay type: functional; procedure, shortened: as §1
# SK-OV-3 = experiment: Cytotoxicity against human SKOV3 cells after 48 hrs by sulforhodamine B assay; assay type: functional; conditions: SK-OV-3, 48 h, read-out: LC50 (the source's name); procedure, shortened: as §2
# SN12C = experiment: Growth inhibition of human SN12C cells after 48 hrs by sulforhodamine B assay; assay type: functional; procedure, shortened: as §3
# CAKI-1 = experiment: Growth inhibition of human Caki1 cells after 48 hrs by sulforhodamine B assay; assay type: functional; conditions: CAKI-1, 48 h; procedure, shortened: as §1
# SF-295 [2] = experiment: Cytotoxicity against human SF295 cells after 48 hrs by sulforhodamine B assay; assay type: functional; conditions: SF-295, 48 h, read-out: LC50 (the source's name); procedure, shortened: as §2
# T47D [3] = experiment: Growth inhibition of human T47D cells after 48 hrs by sulforhodamine B assay; assay type: functional; procedure, shortened: as §3
# MDA-MB-435 = experiment: Growth inhibition of human MDA-MB-435 cells after 48 hrs by sulforhodamine B assay; assay type: functional; conditions: MDA-MB-435, 48 h; procedure, shortened: as §4
# TK-10 = experiment: Growth inhibition of human TK10 cells after 48 hrs by sulforhodamine B assay; assay type: functional; conditions: TK-10, 48 h; procedure, shortened: as §3
# SK-MEL-5 = experiment: Growth inhibition of human SK-MEL-5 cells after 48 hrs by sulforhodamine B assay; assay type: functional; conditions: SK-MEL-5, 48 h; procedure, shortened: as §4
# SW-620 = experiment: Growth inhibition of human SW620 cells after 48 hrs by sulforhodamine B assay; assay type: functional; conditions: SW-620, 48 h; procedure, shortened: as §3
# LOX IMVI = experiment: Growth inhibition of human LOXIMVI cells after 48 hrs by sulforhodamine B assay; assay type: functional; procedure, shortened: as §1
# NCI-H226 = experiment: Cytotoxicity against human NCI-H226 cells after 48 hrs by sulforhodamine B assay; assay type: functional; conditions: NCI-H226, 48 h, read-out: LC50 (the source's name); procedure, shortened: as §2
# HL-60(TB) = experiment: Cytotoxicity against human HL-60(TB) cells after 48 hrs by sulforhodamine B assay; assay type: functional; conditions: HL-60, 48 h, read-out: LC50 (the source's name); procedure, shortened: as §2
# HCT-15 = experiment: Growth inhibition of human HCT15 cells after 48 hrs by sulforhodamine B assay; assay type: functional; conditions: HCT-15, 48 h; procedure, shortened: as §1
# NCI/ADR-RES = experiment: Cytotoxicity against human NCI/ADR-RES cells after 48 hrs by sulforhodamine B assay; assay type: functional; conditions: read-out: LC50 (the source's name); procedure, shortened: as §2
# UACC-62 = experiment: Growth inhibition of human UACC62 cells after 48 hrs by sulforhodamine B assay; assay type: functional; conditions: UACC-62, 48 h; procedure, shortened: as §3
# MDA-MB-231 [4] = experiment: Growth inhibition of human MDA-MB-231 cells after 48 hrs by sulforhodamine B assay; assay type: functional; conditions: MDA-MB-231, 48 h; procedure, shortened: as §4
# RPMI-8226 = experiment: Cytotoxicity against human RPMI8226 cells after 48 hrs by sulforhodamine B assay; assay type: functional; conditions: RPMI-8226, 48 h, read-out: LC50 (the source's name); procedure, shortened: as §2
# SF-539 = experiment: Cytotoxicity against human SF539 cells after 48 hrs by sulforhodamine B assay; assay type: functional; conditions: SF-539, 48 h, read-out: LC50 (the source's name); procedure, shortened: as §2
# K562 = experiment: Cytotoxicity against human K562 cells after 48 hrs by sulforhodamine B assay; assay type: functional; conditions: K562, 48 h, read-out: LC50 (the source's name); procedure, shortened: as §2
# MCF7 = experiment: Growth inhibition of human MCF7 cells after 48 hrs by sulforhodamine B assay; assay type: functional; conditions: MCF7, 48 h; procedure, shortened: as §4
# MDA-MB-231 [5] = experiment: Cytotoxicity against human MDA-MB-231 cells after 48 hrs by sulforhodamine B assay; assay type: functional; conditions: MDA-MB-231, 48 h, read-out: LC50 (the source's name); procedure, shortened: as §2
# DU-145 = experiment: Cytotoxicity against human DU145 cells after 48 hrs by sulforhodamine B assay; assay type: functional; conditions: DU-145, 48 h, read-out: LC50 (the source's name); procedure, shortened: as §2
# OVCAR-4 = experiment: Cytotoxicity against human OVCAR4 cells after 48 hrs by sulforhodamine B assay; assay type: functional; conditions: OVCAR-4, 48 h, read-out: LC50 (the source's name); procedure, shortened: as §2
# UO-31 = experiment: Growth inhibition of human UO31 cells after 48 hrs by sulforhodamine B assay; assay type: functional; conditions: UO-31, 48 h; procedure, shortened: as §3
# SF-295 [6] = experiment: Growth inhibition of human SF295 cells after 48 hrs by sulforhodamine B assay; assay type: functional; conditions: SF-295, 48 h; procedure, shortened: as §4
# [7] = Antibacterial activity against Pseudomonas antimicrobica assessed as zone of inhibition at 5 uL and 32 degC after 36 hrs by disk diffusion method; assay type: functional, Burkholderia gladioli
# Procedure, shortened: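 Disc diffusion on AC agar, each strain spread evenly over the medium; test compounds given as 1% (w/v) DMSO solutions. Plates covered and incubated 36 h at 32 °C, then the diameter of the zone of inhibited growth measured in mm. Tetracycline served as antibacterial reference.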
smiles,measurement,setting,value
CC(C)CCC[C@@H](C)[C@H]1CC[C@H]2C3=CC[C@@H]4C(=O)C=CC(=O)[C@@H]4[C@@H]3CC[C@]12C,CC50,T47D [1],> 100000 nM
same,GI50,HCC 2998,274 nM
same,TGI,HCC 2998,855 nM
same,CC50,NCI-H23,> 100000 nM
same,GI50,A498,384 nM
same,TGI,A498,1120 nM
same,GI50,CCRF-CEM,189 nM
same,TGI,CCRF-CEM,> 100000 nM
same,GI50,UACC-257,230 nM
same,TGI,UACC-257,610 nM
same,GI50,NCI-H322M,305 nM
same,TGI,NCI-H322M,849 nM
same,CC50,HT-29,> 100000 nM
same,GI50,ACHN,162 nM
same,TGI,ACHN,1350 nM
same,CC50,SK-OV-3,> 100000 nM
same,GI50,SN12C,269 nM
same,TGI,SN12C,> 100000 nM
same,GI50,CAKI-1,279 nM
same,TGI,CAKI-1,633 nM
same,CC50,SF-295 [2],> 100000 nM
same,GI50,T47D [3],337 nM
same,TGI,T47D [3],> 100000 nM
same,GI50,MDA-MB-435,229 nM
same,TGI,MDA-MB-435,997 nM
same,GI50,TK-10,2650 nM
same,TGI,TK-10,> 100000 nM
same,GI50,SK-MEL-5,309 nM
same,TGI,SK-MEL-5,1000 nM
same,GI50,SW-620,141 nM
same,GI50,LOX IMVI,227 nM
same,TGI,LOX IMVI,1170 nM
same,CC50,NCI-H226,> 100000 nM
same,CC50,HL-60(TB),> 100000 nM
same,GI50,HCT-15,212 nM
same,CC50,NCI/ADR-RES,> 100000 nM
same,GI50,UACC-62,752 nM
same,TGI,UACC-62,> 100000 nM
same,GI50,MDA-MB-231 [4],343 nM
same,TGI,MDA-MB-231 [4],1760 nM
same,CC50,RPMI-8226,> 100000 nM
same,CC50,SF-539,> 100000 nM
same,CC50,K562,> 100000 nM
same,GI50,MCF7,112 nM
same,TGI,MCF7,757 nM
same,CC50,MDA-MB-231 [5],> 100000 nM
same,CC50,DU-145,> 100000 nM
same,CC50,OVCAR-4,> 2650 nM
same,GI50,UO-31,72 nM
same,TGI,UO-31,359 nM
same,GI50,SF-295 [6],141 nM
same,TGI,SF-295 [6],539 nM
CC(C)CCC[C@@H](C)[C@H]1CC[C@H]2C3=CCn4c(=O)ccc(=O)n4[C@@H]3CC[C@]12C,CC50,T47D [1],6290 nM
same,GI50,HCC 2998,431 nM
same,TGI,HCC 2998,1640 nM
same,CC50,NCI-H23,9000 nM
same,GI50,A498,1060 nM
same,TGI,A498,2270 nM
same,GI50,CCRF-CEM,360 nM
same,TGI,CCRF-CEM,> 100000 nM
same,GI50,UACC-257,433 nM
same,TGI,UACC-257,1550 nM
same,GI50,NCI-H322M,1450 nM
same,TGI,NCI-H322M,2910 nM
same,CC50,HT-29,5510 nM
same,GI50,ACHN,1040 nM
same,TGI,ACHN,2320 nM
same,CC50,SK-OV-3,5470 nM
same,GI50,SN12C,388 nM
same,TGI,SN12C,1690 nM
same,GI50,CAKI-1,179 nM
same,TGI,CAKI-1,577 nM
same,CC50,SF-295 [2],3760 nM
same,GI50,T47D [3],255 nM
same,TGI,T47D [3],1620 nM
same,GI50,MDA-MB-435,354 nM
same,TGI,MDA-MB-435,1780 nM
same,GI50,TK-10,356 nM
same,TGI,TK-10,1260 nM
same,GI50,SK-MEL-5,563 nM
same,TGI,SK-MEL-5,1830 nM
same,GI50,SW-620,375 nM
same,TGI,SW-620,1360 nM
same,GI50,LOX IMVI,288 nM
same,TGI,LOX IMVI,1050 nM
same,CC50,NCI-H226,8330 nM
same,CC50,HL-60(TB),> 100000 nM
same,GI50,HCT-15,418 nM
same,TGI,HCT-15,2220 nM
same,CC50,NCI/ADR-RES,2280 nM
same,GI50,UACC-62,544 nM
same,TGI,UACC-62,1950 nM
same,GI50,MDA-MB-231 [4],1040 nM
same,TGI,MDA-MB-231 [4],2540 nM
same,CC50,RPMI-8226,> 100000 nM
same,CC50,SF-539,5640 nM
same,CC50,K562,> 100000 nM
same,GI50,MCF7,285 nM
same,TGI,MCF7,1240 nM
same,CC50,MDA-MB-231 [5],6250 nM
same,CC50,DU-145,4890 nM
same,CC50,OVCAR-4,5630 nM
same,GI50,UO-31,237 nM
same,TGI,UO-31,1150 nM
same,diameter of the inhibition zone (DIZ),[7],8 mm
same,GI50,SF-295 [6],110 nM
same,TGI,SF-295 [6],627 nM
CC(C)CCC[C@@H](C)[C@H]1CC[C@H]2[C@@H]3CCN4C(=O)CCC(=O)N4[C@@H]3CC[C@]12C,diameter of the inhibition zone (DIZ),[7],12 mm
